Reference: ChEMBL document CHEMBL4823332, “Discovery and Development of Cyclic Peptide Inhibitors of CIB1” (ACS Med Chem Lett, 2021)
The source made the active and inactive calls. The calls are words filed in the database; no cut-off is given here. Starred links: 1 amine or outer side, 2 acyl side, 3 side chain; linkers in the order of their positions; H or OH if unused. Residues, ends and D or L forms follow the SMILES beside them. *: point of attachment. NH(CH2CH2O)2(CH2)6Cl = ClCCCCCCOCCOCCN*; Suc = O=C(CCC(=O)[*:2])[*:1]

Columns and labels:
MDA-MB-468 = assay: Cytotoxicity against human MDA-MB-468 cells assessed as cell death at 30 uM incubated for 24 hrs by trypan blue assay; type: functional
[1] = target: T1, Calcium and integrin-binding protein 1 (Homo sapiens) (UniProt Q99828); assay: Inhibition of CIB1 in human MDA-MB-231 cells assessed as reduction in pAKT level after 6 to 24 hrs by Western blotting analysis; type: cell-based; conditions: time 6-24 hrs
T1 sequence (whole entry): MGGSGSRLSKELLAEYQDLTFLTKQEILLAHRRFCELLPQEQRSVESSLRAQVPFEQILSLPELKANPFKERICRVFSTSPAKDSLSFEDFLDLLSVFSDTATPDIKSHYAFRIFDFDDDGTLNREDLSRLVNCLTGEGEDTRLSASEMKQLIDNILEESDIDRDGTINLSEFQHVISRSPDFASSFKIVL
Method in brief: (§1)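 Cells were treated with peptide for 6 h and for 24 h alongside a DMSO vehicle control. Lysates were then immunoblotted for phospho-AKT, phospho-ERK and CIB1, and the levels were compared with the DMSO-treated cells.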

[2] = Cytotoxicity against human MDA-MB-231 cells assessed as cell death at 30 uM incubated for 24 hrs by trypan blue assay; type: cell-based; conditions: mda-mb-231, 24 h
[3] = Stability in human MDA-MB-468 cell lysates assessed as compound remaining at 150 uM after 24 hrs by LCMS method; type: ADME, subcellular; conditions: read-out: Stabilty
Method in brief: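 Peptides were incubated in MDA-MB-468 cell lysates at 37 °C.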

[4] = target: T1, Calcium and integrin-binding protein 1 (Homo sapiens); assay: Inhibition of CIB1 in human MDA-MB-468 cells assessed as reduction in pERK level after 6 to 24 hrs by Western blotting analysis; type: cell-based; conditions: time 6-24 hrs; method in brief: as §1
[5] = target: T1, Calcium and integrin-binding protein 1 (Homo sapiens); assay: Inhibition of CIB1 in human MDA-MB-231 cells assessed as reduction in pERK level after 6 to 24 hrs by Western blotting analysis; type: cell-based; conditions: time 6-24 hrs; method in brief: as §1
[6] = target: T2, Calcium and integrin-binding protein 1 (Homo sapiens, UniProt Q99828); assay: Displacement of Alexa Fluor 647 labelled UNC10245092 peptide from CIB1 (unknown origin) preincubated for 20 mins followed by Alexa-CIB1 phage peptide addition and measured after 20 to 30 mins by TR-FRET assay
T2 sequence (Q99828 whole entry): T1 sequence (whole entry)

[7] = target: T1, Calcium and integrin-binding protein 1 (Homo sapiens); assay: Inhibition of CIB1 in human MDA-MB-231 cells assessed as reduction in CIB1 level after 6 hrs by Western blotting analysis; type: cell-based; method in brief: as §1
[8] = target: T1, Calcium and integrin-binding protein 1 (Homo sapiens); assay: Inhibition of CIB1 in human MDA-MB-468 cells assessed as reduction in CIB1 level after 6 hrs by Western blotting analysis; type: cell-based; method in brief: as §1
[9] = target: T1, Calcium and integrin-binding protein 1 (Homo sapiens); assay: Inhibition of CIB1 in human MDA-MB-468 cells assessed as reduction in pAKT level after 6 to 24 hrs by Western blotting analysis; type: cell-based; conditions: time 6-24 hrs; method in brief: as §1

## CSCC[C@H](NC(=O)[C@H](C)NC(=O)CNC(=O)[C@H](Cc1ccc(O)cc1)NC(=O)[C@H](Cc1c[nH]c2ccccc12)NC(=O)[C@H](Cc1ccccc1)NC(=O)[C@H](CO)NC(=O)CNC(=O)CNC(=O)[C@H](CC(=O)O)NC(=O)[C@H](CCC(=O)O)NC(=O)[C@H](CCC(N)=O)NC(=O)[C@@H]1CCCN1C(=O)[C@H](CCCNC(=N)N)NC(=O)[C@H](CCCNC(=N)N)NC(=O)[C@H](CCCNC(=N)N)NC(=O)[C@H](CCC(N)=O)NC(=O)[C@H](CCCNC(=N)N)NC(=O)[C@H](CCCNC(=N)N)NC(=O)[C@H](CCCCN)NC(=O)[C@H](CCCCN)NC(=O)[C@H](CCCNC(=N)N)NC(=O)CNC(=O)CCC(=O)NCCOCCOCCCCCCCl)C(=O)N[C@@H](CCCCN)C(=O)N[C@@H](C)C(=O)N[C@@H](CC(C)C)C(=O)N[C@@H](Cc1ccc(O)cc1)C(=O)NCC(N)=O ({NH(CH2CH2O)2(CH2)6Cl-Suc}-GRKKRRQRRRPQEDGGSFWYGAMKALYG-NH2)
MDA-MB-468
  Activity: 57.1%
[1]
  inhibition: Active
[2]
  Activity: 9.6%
[3]
  remaining at 24 h, 150 µM: 0%
[4]
  inhibition: Active
[5]
  inhibition: Active
[6]
  IC50: 150 nM
[7]
  inhibition: Active
[8]
  inhibition: Active
[9]
  inhibition: Active
